Experimental data of several laboratories.
Each line is one published result; the experiments were not run side by side.
Target: Dual specificity mitogen-activated protein kinase kinase 5 (MAP2K5, Homo sapiens, UniProt Q13163)
Residues used in one study (Q13163 1-448): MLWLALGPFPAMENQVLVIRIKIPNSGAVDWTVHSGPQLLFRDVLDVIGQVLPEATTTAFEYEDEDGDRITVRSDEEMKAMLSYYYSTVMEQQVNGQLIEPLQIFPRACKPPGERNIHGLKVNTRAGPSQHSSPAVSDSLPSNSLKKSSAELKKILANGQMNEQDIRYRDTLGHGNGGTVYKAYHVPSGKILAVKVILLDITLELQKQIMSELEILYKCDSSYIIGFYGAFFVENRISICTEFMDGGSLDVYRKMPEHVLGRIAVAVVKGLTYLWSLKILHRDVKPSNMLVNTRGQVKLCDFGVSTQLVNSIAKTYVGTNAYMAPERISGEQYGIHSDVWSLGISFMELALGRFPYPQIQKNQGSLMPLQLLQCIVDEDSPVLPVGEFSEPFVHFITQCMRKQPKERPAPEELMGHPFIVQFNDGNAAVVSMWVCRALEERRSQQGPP

SMILES | effect on | method | tested at | remaining binding
CN(CCCC(F)(F)F)c1nccc(-c2cnn3ncccc23)n1 | binding |  | 1 µM | 100%
c1cncc(-c2cccc(Nc3nccc(NC4CCCCC4)n3)c2)c1 | binding | competition with immobilised ligand | 10 µM | 23%
COc1cnc(Nc2cccc(S(N)(=O)=O)c2)nc1N1CCN(c2ccccc2)C(=O)C1 | binding | competition with immobilised ligand | 1 µM | 67%
C[C@@H]1CN(c2cc(-c3nn(C)c4ccc(OC5(C)CC5)cc34)ncn2)C[C@H](C)O1 | cell-free assay | competition with immobilised ligand | 1 µM | 93%
C[C@H]1CCN(c2nccc(-c3cnn4ncccc34)n2)C1 | binding |  | 1 µM | 81%
CCCCN(CCCC)C(=O)CN1C[C@H](c2cc(OC)c3c(c2)OCO3)[C@@H](C(=O)O)[C@@H]1CC(C)(C)CCC | cell-free assay | competition with immobilised ligand | 1 µM | 100%
COc1ncc2cc3ccccc3nc2c1C#N | cell-free assay | competition with immobilised ligand | 5 µM | 94%
Cc1c[nH]c2nccc(Oc3c(F)cc(Nc4cc(Cl)nc(N)n4)cc3F)c12 | cell-free assay | competition with immobilised ligand | 0.1 µM | 82%
N[C@H]1CCN(c2nccc(-c3cnn4ncccc34)n2)C1 | binding |  | 1 µM | 69%
O=C(NCCCN1CCOCC1)c1ccc(Nc2nccc(-c3cc4ccccc4s3)n2)cc1 | binding | competition with immobilised ligand | 1 µM | 36%
CN(C)c1nccc(-c2cnc3ncccn23)n1 | binding |  | 1 µM | 48%
CN1CCN(c2cnc3c(C4CCN(C(=O)c5ccc(OC(F)(F)F)cc5N)CC4)ncnc3c2)CC1 | cell-free assay | competition with immobilised ligand | 1 µM | 86%
COc1ccnn2ncc(-c3ccnc(N(C)C)n3)c12 | binding |  | 1 µM | 76%
O=C(Nc1c[nH]nc1C(=O)NC1CCNCC1)c1cc(F)cc(F)c1 | binding | competition with immobilised ligand | 1 µM | 100%
CN(C(=O)c1ccccc1)c1cc(N(C)c2ccc3c(c2)CCc2ccc(C(=O)NCCN4CCOCC4)cc2C3=O)ccc1F | cell-free assay | competition with immobilised ligand | 1 µM | 100%
Cc1cnn2ncc(-c3ccnc(N(C)C)n3)c2c1 | binding |  | 1 µM | 78%
O=C(c1ccc(Nc2nccc(-c3cc4ccccc4s3)n2)cc1)N1CCC(N2CCCC2)CC1 | binding | competition with immobilised ligand | 1 µM | 16%
O=C(O)c1cc(-c2ccc(C3CCNCC3)cc2)c2ccc(-c3ccc(C(F)(F)F)cc3)cc2c1 | cell-free assay | competition with immobilised ligand | 1 µM | 96%
C=CC(=O)N1CCC(C(=O)NCC(=O)N2CCN(c3nc(-c4cnc(N)nc4C(F)F)nc(N4CCOCC4)n3)CC2)CC1 | binding | competition with immobilised ligand | 1 µM | 77%
N#Cc1ccc(Nc2ccc3[nH]c(=O)[nH]c3c2)c(Cl)c1 | cell-free assay | competition with immobilised ligand | 1 µM | 100%
CN(C)c1nccc(-c2cnn3ncccc23)n1 | binding |  | 1 µM | 68%
O=C(c1ccc(Nc2ncc(Cl)c(-c3ccc(Cl)s3)n2)cc1)N1CCC(N2CCCC2)CC1 | binding | competition with immobilised ligand | 1 µM | 0.85%
